Among the data in ChEMBL document CHEMBL3784968, “Synthesis and mechanistic aspects of 2-anilinonicotinyl-pyrazolo[1,5-a]pyrimidine conjugates that regulate cell proliferation in MCF-7 cells via estrogen signaling” (2016) are Activity values, retold here.

Activity calls are given as the source filed them. The calls are words filed in the database; no cut-off is given here.

Test [1] concerns MCF7. Put plainly: Cell cycle arrest in human MCF7 cells assessed as accumulation at S phase at 16 uM after 48 hrs (reference value: 9%). Format: functional. The method, boiled down: (§1)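 MCF-7 breast cancer cells exposed 48 h to 4, 8, 16 or 32 µM; doxorubicin as positive control. Cell cycle phase distribution (G0, G1, S, G2/M) read as percentage of cells; G0 fraction taken as apoptotic cells.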

The subject of test [2] is MCF7. Put plainly: Cell cycle arrest in human MCF7 cells assessed as accumulation at G2/M phase at 8 uM after 48 hrs (reference value: 25%). It is filed as functional. The essentials: as §1
The subject of test [3] is MCF7. Description: Cell cycle arrest in human MCF7 cells assessed as accumulation at G2/M phase at 32 uM after 48 hrs (reference value: 25%). It is filed as functional. The essentials:
as §1

Test [4] can be described thus: Cytotoxicity against human IMR32 cells assessed as cell viability after 24 to 48 hrs by MTT assay. It is filed as functional, IMR-32. The method, boiled down: (§2)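 MTT viability assay in SiHa, HeLa (cervical), MCF-7 (breast) and IMR-32 (neuroblastoma) cells, treated with conjugates over 0.25 to 8 µM for 48 h.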
Background: Tetrazolium assays rely on reduction of a dye to a coloured formazan, in cell work by metabolically active cells.

In test [5] the test system is MCF7. Description: Cell cycle arrest in human MCF7 cells assessed as accumulation at G1 phase at 32 uM after 48 hrs (reference value: 63%). It is filed as functional. The essentials: as §1
The subject of test [6] is MCF7. Description: Cytotoxicity against human MCF7 cells assessed as cell viability after 24 to 48 hrs by MTT assay. It is filed as functional. The essentials:
as §2

In test [7] the test system is MCF7. Description: Cell cycle arrest in human MCF7 cells assessed as accumulation at G0 phase at 32 uM after 48 hrs (reference value: 3%). It is filed as functional. The essentials:
as §1

For another test, the system named is HeLa. Description: Cytotoxicity against human HeLa cells assessed as cell viability after 24 to 48 hrs by MTT assay. It is filed as functional. The essentials: as §2
Test [8] deals with MCF7. Put plainly: Cell cycle arrest in human MCF7 cells assessed as accumulation at S phase at 4 uM after 48 hrs (reference value: 9%). It is filed as functional. The method, boiled down: as §1
Test [9] relates to MCF7. Description: Cell cycle arrest in human MCF7 cells assessed as accumulation at G2/M phase at 16 uM after 48 hrs (reference value: 25%). It is filed as functional. The essentials: as §1
In test [10] the test system is MCF7. Put plainly: Cell cycle arrest in human MCF7 cells assessed as accumulation at G1 phase at 8 uM after 48 hrs (reference value: 63%). Format: functional. The method, boiled down: as §1
Test [11] relates to MCF7. Description: Cell cycle arrest in human MCF7 cells assessed as accumulation at G0 phase at 8 uM after 48 hrs (reference value: 3%). Format: functional. The method, boiled down: as §1
Test [12] deals with MCF7. Put plainly: Cell cycle arrest in human MCF7 cells assessed as accumulation at G2/M phase at 4 uM after 48 hrs (reference value: 25%). It is filed as functional. The method, boiled down: as §1
Test [13] concerns MCF7. Description: Cell cycle arrest in human MCF7 cells assessed as accumulation at S phase at 8 uM after 48 hrs (reference value: 9%). Format: functional. The method, boiled down: as §1
Test [14] relates to MCF7. Put plainly: Cell cycle arrest in human MCF7 cells assessed as accumulation at G1 phase at 16 uM after 48 hrs (reference value: 63%). Format: functional. The method, boiled down:
as §1

Test [15] relates to MCF7. Description: Cell cycle arrest in human MCF7 cells assessed as accumulation at G0 phase at 16 uM after 48 hrs (reference value: 3%). Format: functional. The method, boiled down: as §1
Test [16] has as its system MCF7. Description: Cell cycle arrest in human MCF7 cells assessed as accumulation at G0 phase at 4 uM after 48 hrs (reference value: 3%). Format: functional. The essentials:
as §1

The subject of test [17] is MCF7. Description: Cell cycle arrest in human MCF7 cells assessed as accumulation at G1 phase at 4 uM after 48 hrs (reference value: 63%). It is filed as functional. The essentials:
as §1

In test [18] the test system is MCF7. Description: Cell cycle arrest in human MCF7 cells assessed as accumulation at S phase at 32 uM after 48 hrs (reference value: 9%). Format: functional. The essentials:
as §1

A further test concerns SiHa. Put plainly: Cytotoxicity against human SiHa cells assessed as cell viability after 24 to 48 hrs by MTT assay. It is filed as functional. The method, boiled down:
as §2

Test [19] concerns MCF7. Put plainly: Down regulation of Bcl-2 expression in human MCF7 cells at 1 uM after 24 hrs by Western blot analysis. Format: functional, cell-based. A general note: Immunoblotting shows a protein as a band on a membrane.
Test [20] deals with MCF7. Put plainly: Down regulation of cyclin D expression in human MCF7 cells at 1 uM after 24 hrs by Western blot analysis. It is filed as functional, cell-based.
Test [21] concerns MCF7. Put plainly: Down regulation of ER alpha expression in human MCF7 cells at 4 uM after 24 hrs by luciferase reporter gene assay. It is filed as functional, cell-based. The essentials:
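MCF-7 cells first transfected with ERα construct for 48 h, then compound exposure at 4 µM for 24 h; luciferase-based read-out; etoposide and doxorubicin run as standards.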
Background: In a reporter assay the amount or activity of a reporter protein is the signal.

The subject of test [22] is MCF7. Description: Down regulation of survivin expression in human MCF7 cells at 1 uM after 24 hrs by Western blot analysis. It is filed as functional, cell-based.

On to `COc1cccc2c1C(=O)c1c(O)c3c(c(O)c1C2=O)C[C@@](O)(C(=O)CO)C[C@@H]3O[C@H]1C[C@H](N)[C@H](O)[C@H](C)O1` [DOXORUBICIN], for which the Activity in the test with MCF7 [1] turned out to be 11%; in the test on MCF7 [2], 50%; in the test with MCF7 [3] it was 46%; in [4] it was 4.5 µM; in the test on MCF7 [5], 36%; in the test with MCF7 [6] it was 0.473 µM. The Activity in the test with MCF7 [7] was found to be 8%; with HeLa, 1.25 µM; with MCF7 [8] it was 8%; with MCF7 [9] it was 49%; in the test with MCF7 [10] it was 37%; with MCF7 [11] it was 4%. Moreover, the Activity is 48% in the test with MCF7 [12]; 9% in the test with MCF7 [13]; 34% in the test with MCF7 [14]; 6% in the test on MCF7 [15]; 1% in the test with MCF7 [16]; 44% in the test on MCF7 [17]. In addition, the Activity in the test with MCF7 [18] was determined as 10%; in the test with SiHa, 3.93 µM.
`O=C(c1cc(-c2ccc(F)cc2)n2nc(-c3ccccc3)cc2n1)N1CCN(C(=O)c2cccnc2Nc2ccccc2)CC1`: the Activity with MCF7 [1] turned out to be 8%; with MCF7 [2] it was 33%; in the test on MCF7 [3] it was 39%; in [4], 4.65 µM; in the test on MCF7 [5], 44%; with MCF7 [6], 1.79 µM. Besides, the Activity with MCF7 [7] stood at 9%; in the test on HeLa it was 2.29 µM; with MCF7 [8], 8%; in the test on MCF7 [9] it was 28%; in the test with MCF7 [10], 54%; with MCF7 [11], 2%. Besides, the Activity is 38% with MCF7 [12]; 10% with MCF7 [13]; 58% in the test on MCF7 [14]; 5% in the test on MCF7 [15]; 1% in the test on MCF7 [16]; 52% in the test on MCF7 [17]. For the same compound, the Activity turned out to be 9% in the test on MCF7 [18] and 2.65 µM in the test on SiHa. The result with MCF7 [19], in the test with MCF7 [20], with MCF7 [21] and with MCF7 [22] was Active.
Take `COc1ccc(-c2cc(C(=O)N3CCN(C(=O)c4cccnc4Nc4ccccc4)CC3)nc3cc(-c4ccccc4)nn23)cc1`: the Activity in the test with MCF7 [1] was determined as 7%; in the test with MCF7 [2] it was 32%; with MCF7 [3], 39%; in test [4], 4.75 µM; with MCF7 [5], 38%; in the test with MCF7 [6], 2.16 µM. For the same compound, the Activity in the test on MCF7 [7] stood at 13%; with HeLa, 2.43 µM; with MCF7 [8], 9%; in the test on MCF7 [9] it was 25%; with MCF7 [10], 57%; with MCF7 [11] it was 2%. Besides, the Activity in the test on MCF7 [12] is 37%; in the test with MCF7 [13], 9%; in the test on MCF7 [14], 64%; in the test with MCF7 [15] it was 4%; in the test with MCF7 [16], 1%; in the test on MCF7 [17], 52%. For the same compound, the figures for the Activity with MCF7 [18] and in the test on SiHa were 10% and 3.33 µM, respectively. In addition, the result with MCF7 [19], with MCF7 [20], in the test on MCF7 [21] and with MCF7 [22] was Active.
